{
  "source": "ChEMBL document CHEMBL1255491",
  "about": "“Altered growth, pigmentation, and antimicrobial susceptibility properties of Staphylococcus aureus due to loss of the major cold shock gene cspB” (2010)",
  "format_in_all_cases": "functional",
  "key": {"[1]": {"tested_on": "Staphylococcus aureus", "assay": "Antimicrobial activity against methicillin-resistant Staphylococcus aureus COL grown at 15 degC and measured at 37 degC by Etest", "procedure,_shortened": "(§1)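 Strain COL was grown in TSB at 37°C to mid-log phase, split into equal halves, and kept 1 h at 37°C (control) or 15°C (cold shock). Etest strips for daptomycin, gentamicin or trimethoprim-sulfamethoxazole were then applied per the manufacturer.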"}, "[2]": {"tested_on": "Staphylococcus aureus", "assay": "Antimicrobial activity against Staphylococcus aureus BD1 harboring aphA-3 insertion in cspB gene by Etest", "procedure,_shortened": "(§2)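 MIC by Etest strip (daptomycin, gentamicin, teicoplanin, trimethoprim-sulfamethoxazole), following the manufacturer's protocol with changes. Inoculum came from cells grown in TSB at 37°C for at least 20 h.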"}, "[3]": {"tested_on": "Staphylococcus aureus", "assay": "Antimicrobial activity against methicillin-resistant Staphylococcus aureus COL grown at 37 degC and measured at 15 degC by Etest", "procedure,_shortened": "as §1"}, "[4]": {"tested_on": "Staphylococcus aureus", "assay": "Antimicrobial activity against Staphylococcus aureus BD2 harboring wild-type cspB gene by Etest", "procedure,_shortened": "as §2"}, "[5]": {"tested_on": "Staphylococcus aureus", "assay": "Antimicrobial activity against methicillin-resistant Staphylococcus aureus COL grown at 37 degC and measured at 37 degC by Etest", "procedure,_shortened": "as §1"}, "[6]": {"tested_on": "Staphylococcus aureus", "assay": "Antimicrobial activity against methicillin-resistant Staphylococcus aureus isolate COL by Etest", "procedure,_shortened": "as §2"}, "[7]": {"tested_on": "Staphylococcus aureus", "assay": "Antimicrobial activity against methicillin-resistant Staphylococcus aureus COL grown at 15 degC and measured at 15 degC by Etest"}, "[8]": {"tested_on": "Staphylococcus aureus", "assay": "Ratio of MIC for methicillin-resistant Staphylococcus aureus COL grown at 37 degC and measured at 37 degC to MIC for methicillin-resistant Staphylococcus aureus COL grown at 37 degC and measured at 15 degC by Etest"}, "[9]": {"tested_on": "Staphylococcus aureus", "assay": "Ratio of MIC for methicillin-resistant Staphylococcus aureus COL grown at 15 degC and measured at 37 degC to MIC for methicillin-resistant Staphylococcus aureus COL grown at 15 degC and measured at 15 degC by Etest"}},
  "data": [
    {"compound": "GENTAMICIN", "values": [
      {"measurement": "MIC", "setting": "[1]", "result": 0.38, "unit": "µg/mL"},
      {"measurement": "MIC", "setting": "[2]", "result": 32, "unit": "µg/mL"},
      {"measurement": "MIC", "setting": "[3]", "result": 0.21, "unit": "µg/mL"},
      {"measurement": "MIC", "setting": "[4]", "result": 0.38, "unit": "µg/mL"},
      {"measurement": "MIC", "setting": "[5]", "result": 0.34, "unit": "µg/mL"},
      {"measurement": "MIC", "setting": "[6]", "result": 0.38, "unit": "µg/mL"},
      {"measurement": "MIC", "setting": "[7]", "result": 0.29, "unit": "µg/mL"}
    ]},
    {"compound": "CCCCCCCCCC(=O)N[C@@H](Cc1c[nH]c2ccccc12)C(=O)N[C@H](CC(N)=O)C(=O)N[C@@H](CC(=O)O)C(=O)N[C@@H]1C(=O)NCC(=O)N[C@@H](CCCN)C(=O)N[C@@H](CC(=O)O)C(=O)N[C@H](C)C(=O)N[C@@H](CC(=O)O)C(=O)NCC(=O)N[C@H](CO)C(=O)N[C@@H]([C@H](C)CC(=O)O)C(=O)N[C@@H](CC(=O)c2ccccc2N)C(=O)O[C@@H]1C", "values": [
      {"measurement": "MIC", "setting": "[1]", "result": 1.5, "unit": "µg/mL"},
      {"measurement": "MIC", "setting": "[2]", "result": 0.064, "unit": "µg/mL"},
      {"measurement": "MIC", "setting": "[3]", "result": 0.46, "unit": "µg/mL"},
      {"measurement": "Ratio", "setting": "[8]", "result": 4},
      {"measurement": "MIC", "setting": "[4]", "result": 2, "unit": "µg/mL"},
      {"measurement": "MIC", "setting": "[5]", "result": 1.5, "unit": "µg/mL"},
      {"measurement": "MIC", "setting": "[6]", "result": 1.5, "unit": "µg/mL"},
      {"measurement": "Ratio", "setting": "[9]", "result": 2.4},
      {"measurement": "MIC", "setting": "[7]", "result": 0.63, "unit": "µg/mL"}
    ]},
    {"compound": "CC(=O)N[C@@H]1[C@H](Oc2c3cc4cc2Oc2ccc(cc2Cl)[C@@H](O[C@@H]2O[C@@H](CO)[C@@H](O)[C@H](O)[C@@H]2NC(C)=O)[C@@H]2NC(=O)[C@H](NC(=O)[C@@H]4NC(=O)[C@H]4NC(=O)[C@@H](Cc5ccc(c(Cl)c5)O3)NC(=O)[C@H](N)c3ccc(O)c(c3)Oc3cc(O)cc4c3)c3ccc(O)c(c3)-c3c(O[C@H]4O[C@H](CO)[C@@H](O)[C@@H](O)[C@@H]4O)cc(O)cc3[C@@H](C(=O)O)NC2=O)O[C@@H](CO)[C@@H](O)[C@@H]1O", "values": [
      {"measurement": "MIC", "setting": "[2]", "result": 0.75, "unit": "µg/mL"},
      {"measurement": "MIC", "setting": "[4]", "result": 2, "unit": "µg/mL"},
      {"measurement": "MIC", "setting": "[6]", "result": 3, "unit": "µg/mL"}
    ]}
  ]
}
